An excerpt weighted towards active compounds, which were near 2.3% of everything screened.
CAL PDZ FP-1 – untagged CAL PDZ binding inhibitors, primary screen, biochemical, fluorescence polarization, HTS; inhibition, % at 24.9 µM; 0.92% of 300,000 active; purified CAL PDZ, TMR-peptide fluorescence polarization, 1 h; Golgi-associated PDZ and coiled-coil motif-containing protein (Homo sapiens), Q9HD26;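 active = mean inhibition of at least 30% with at least half of replicates also reaching 30%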
SR-BI DiI-HDL act – activators of SR-BI mediated DiI-HDL uptake, primary screen, ldlA[mSR-BI] CHO cells, DiI fluorescence; 3 h; 100 = double the neutral-control signal; activation, % at 12.5 µM; 0.096% of 320,000 active;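 active = mean replicate activation of at least 60% and every replicate at or above 60%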
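Material: SR-BI-overexpressing, LDLR-lacking CHO cells | Dosing: Single compound concentration, delivered by pin transfer | Probe or stimulus: Labelled HDL, 10 µg/mL | Signal: Bottom-read cell fluorescence after medium removal, ex 550/em 595 nm | Schedule: 3 h, 37 °C | Evaluation: HDL uptake via cellular fluorescence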
SR-BI DiI inh – inhibitors of SR-BI mediated HDL lipid uptake, primary screen, ldlA[mSR-BI] cells, fluorescence, single point; Scavenger receptor class B member 1 (Mus musculus), Q61009; ldlA[mSR-BI] CHO cells, DiI-HDL uptake fluorescence, 3 h; inhibition, % at 12.5 µM; 0.96% of 320,000 active; AID 488896, 2010;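 active = mean replicate inhibition of at least 70% and a set share of replicates each scoring 70 or more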
ATG4B inhibitor – ATG4B protease inhibitors, primary screen, biochemical, fluorescence, uHTS; 0.51% of 340,000 active; inhibition, % at 8.33 µM; ATG4B cleavage of LC3-PLA2, NBD-HPC fluorescence, 1 h; in the data active = inhibition above about 40%
Target sequence (Q9Y4P1 whole entry, looked up): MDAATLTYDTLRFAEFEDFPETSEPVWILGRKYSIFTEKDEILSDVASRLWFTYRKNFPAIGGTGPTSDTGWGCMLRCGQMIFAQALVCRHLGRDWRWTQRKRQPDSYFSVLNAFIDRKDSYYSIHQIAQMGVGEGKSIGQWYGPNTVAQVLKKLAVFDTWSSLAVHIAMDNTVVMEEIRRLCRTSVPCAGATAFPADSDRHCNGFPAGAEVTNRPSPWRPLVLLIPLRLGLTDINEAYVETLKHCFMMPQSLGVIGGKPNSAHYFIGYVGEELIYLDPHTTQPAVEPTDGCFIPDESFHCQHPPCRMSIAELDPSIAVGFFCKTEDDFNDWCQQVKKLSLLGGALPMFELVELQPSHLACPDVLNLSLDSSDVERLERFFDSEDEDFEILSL
CAL PDZ FP-2 – CAL PDZ peptide-binding inhibitors, primary screen, biochemical, fluorescence polarization, Cer-tagged CAL PDZ, HTS. Golgi-associated PDZ and coiled-coil motif-containing protein (Homo sapiens), Q9HD26. purified CAL PDZ, TMR-peptide fluorescence polarization, 1 h. inhibition, % at 20 µM. 0.02% of 330,000 active. AID 504414, 2011;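 active = highest replicate inhibition of at least 40%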
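Material: tagged CAL PDZ domain; buffer or medium: 25 mM sodium phosphate pH 7.4, 150 mM NaCl, TCEP, IgG, Thesit; compound dosing: single point, 20 µM; schedule: 1 h incubation at room temperature before polarization reading; measured by: FP readout, S and P plane fluorescence; read-out basis: percent inhibition from loss of millipolarization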
Each line names hits and unclear results; the compound was inactive in the other large screens.

Cc1nn2c(N3CCCC3)cc(C(C)C)nc2c1-c1ccccc1	SR-BI DiI inh 74.0
COc1ccc(NC(=O)c2[nH]c(C)c(C(C)=O)c2C)cc1Cl	SR-BI DiI inh 75
O=C(Cc1c(C(=O)O)[nH]c2ccccc12)NCCN1CCN(c2cccc(Cl)c2)CC1	CAL PDZ FP-1 62
Cc1oc(-c2ccccc2Cl)nc1CS(=O)CC(=O)NCc1ccco1 (stereo not given)	none (no result: CAL PDZ FP-1)
COc1ccccc1C=NN=C(NN=Cc1ccccc1OC)NN=Cc1ccccc1OC	none
COC(=O)Nc1nc(-c2ccccc2)c(C(=O)c2ccccc2)s1	SR-BI DiI inh 91
O=C(Nc1ccccc1)Nc1sccc1-c1nc2ccccc2s1	none
COc1ccc(CNC(=O)CN2C(=O)NC(C)(c3cccc4ccccc34)C2=O)cc1OC (stereo not given)	CAL PDZ FP-1 41
COc1c(/C=N/NC(=O)c2ccncc2)c(CCN(C)C(C)=O)cc2c1OCO2	SR-BI DiI-HDL act 145 (no result: CAL PDZ FP-1)
COc1ccc(CCNC(=O)c2ccc(Br)cc2)cc1	CAL PDZ FP-1 42 (no result: CAL PDZ FP-2)
CC(=O)Nc1ccc(S(=O)(=O)Nc2nc3ccccc3nc2Nc2cccc(O)c2)cc1	none (no result: SR-BI DiI-HDL act, SR-BI DiI inh)
CN(C(=O)c1ccnn1C)C1CCCN(Cc2ccccc2F)C1 (stereo not given)	CAL PDZ FP-1 44.8
O=C(Nc1cccc(S(=O)(=O)N2CCOCC2)c1)c1cccc(S(=O)(=O)N2CCCCC2)c1	none
S=C(Nc1ccccc1Cl)NC1CCC(NC(=S)Nc2ccccc2Cl)CC1 (stereo not given)	CAL PDZ FP-1 31
CCOC(=O)C1CCN(C(=O)Nc2c(-c3ccccc3)noc2C)CC1	none
COc1ccc(CCNS(=O)(=O)CCNC(=O)c2ccc(OC)cc2)cc1	none
Cc1c(N=Cc2cc(Br)cc(Br)c2O)cccc1C(=O)O	ATG4B inhibitor 46
CCN(C(=O)COC(=O)CCC(=O)c1cccs1)c1ccccc1	none
COCCCNc1nc2cc(OC)c(OC)cc2c2nc(-c3ccccc3)nn12	SR-BI DiI inh 86
CCOC(=O)CSc1c(-c2cccs2)[nH]c2ccccc12	none
O=C(NNS(=O)(=O)c1ccccc1)C1CCN(S(=O)(=O)c2ccccc2)CC1	none
Cc1c(C)n(Cc2ccc(F)cc2)c2ccc(C(=O)NCCN3CCOCC3)cc12	CAL PDZ FP-1 89.9
O=C(COC(=O)C1CCCCC1)Nc1cccc(Br)c1	SR-BI DiI-HDL act 63
COc1cc(C(=O)Oc2ccccc2/C=N/NC(=O)c2ccc(C)c(Cl)c2)cc(OC)c1OC	SR-BI DiI inh 115
CCCCNc1c(-c2ccc(-c3ccc(C(C)=O)cc3)c(OC)c2)nc2cnccn12	SR-BI DiI inh 73.5
COC(=O)Cc1[nH]c(=S)[nH]c1C(=O)OC	none
CC(C(=O)Nc1ccc(Cl)cc1Cl)N1C(=O)NC2(CCCC2)C1=O (stereo not given)	none (no result: CAL PDZ FP-1, SR-BI DiI-HDL act, SR-BI DiI inh)
CC(C)C(=O)O/N=C(\N)c1ccc(Oc2ccc(Cl)cc2)c([N+](=O)[O-])c1	none
O=C(O)c1ccccc1C(=O)Nc1ccc(Oc2cccc3ccccc23)cc1	none (no result: CAL PDZ FP-1)
O=C(Nc1cccc(Cl)c1)Nc1nc(-c2ccc(Cl)cc2)cs1	SR-BI DiI inh 78.7
c1cnn(Cc2cnc(N3CCOCC3)s2)c1	CAL PDZ FP-1 61
CC1(C)SC(C)(C)N(C=O)C1C(=O)O (stereo not given)	none (no result: CAL PDZ FP-1)
COc1ccc(OC)c(Nc2nc(-c3sc(NC(=O)CC(C)C)nc3C)cs2)c1	SR-BI DiI inh 76
CCn1c(SC(C)C(=O)NCC2CCCO2)nc2ccccc21 (stereo not given)	none
CCc1c(C)nc(N2CCN(c3ccccc3F)CC2)[nH]c1=O	none
COc1ccccc1Nc1nc(N)nc(CSc2ncccn2)n1	CAL PDZ FP-1 69
CCOc1ccc(OCC)c(NC(=O)c2nnn(CC(=O)Nc3cc(C)cc(C)c3)c2N)c1	none (no result: CAL PDZ FP-1)
Cc1ccc2c(c1)N(CC(=O)Nc1ccccc1F)C(=O)CO2	CAL PDZ FP-1 56
O=C(Nc1ccccc1-c1ccccc1)c1ccccc1	none
COc1ccc(OC)c(-c2cc(C(=O)Nc3cccc(Cl)c3)no2)c1	SR-BI DiI inh 94
COc1ccc(CC(=O)Nc2ccc(-c3cn4cccc(C)c4n3)cc2)cc1OC	none
O=C(COC(=O)c1ccccn1)Nc1ccc2c(c1)OCCO2	CAL PDZ FP-1 56
O=C(CSc1nnc([C@@H]2CCCN2)o1)c1ccc(Cl)cc1	none (no result: SR-BI DiI-HDL act, SR-BI DiI inh)
Cc1ccc(NC(=O)NC2CCCc3ccccc32)cc1 (stereo not given)	none
Cc1ccc(S(=O)(=O)N(C)c2ccc(OCC(=O)Nc3cccc(-n4cnnn4)c3C)cc2)cc1	SR-BI DiI inh 84
CCn1c(C)c(C)c2cc(C(=O)NCCN3CCCCCC3)ccc21	SR-BI DiI inh 75.4
Cn1c2c(c(=O)n3ncnc13)CCCC2	CAL PDZ FP-1 48
O=C(OCc1ccccc1)c1cccc(-c2nnc(-c3ccccc3)o2)c1	SR-BI DiI-HDL act 62.4 (no result: CAL PDZ FP-1)
Cc1ccc(C(=O)NCC(=O)NCc2cc(=O)n(C)c(=O)n2C)cc1C	CAL PDZ FP-1 44
CC(O)[C@@H](NC(=O)C1CCC(CNC(=O)[C@H](Cc2ccccc2)NC(=O)OC(C)(C)C)CC1)C(=O)O (stereo not given in full)	none
Nc1cc(C(=O)c2ccccc2)ccc1[N+](=O)[O-]	CAL PDZ FP-1 37
CC(=O)Oc1ccc(-c2cc3ccc(OC(C)=O)cc3oc2=O)cc1	none (no result: CAL PDZ FP-1)
Cc1ccc(N2CC(NC(=O)C(=O)c3c(C)[nH]c4ccccc34)CC2=O)cc1C (stereo not given)	none
COc1ccc(OC)c(NC(=O)CC2SC(=N)N(c3ccccc3)C2=O)c1 (stereo not given)	CAL PDZ FP-1 active
Cc1c(NC(=O)C(C)OC(=O)CCc2ccccc2)c(=O)n(-c2ccccc2)n1C (stereo not given)	none
CCCCNc1c(-c2cccc(-c3ccc(OC)cc3)c2)nc2cc(C)ccn12	SR-BI DiI inh 73.3
COc1ccc(CCNC(=O)CCSCc2ccccc2F)cc1OC	CAL PDZ FP-1 41.4 (no result: CAL PDZ FP-2)
CC(=O)Nc1ccc(SCCN2CC[C@@H](C(C)(C)C)CCC2=O)cc1	none
O=C(c1ccc(NS(=O)(=O)c2ccc3[nH]c(=O)[nH]c3c2)cc1)N1CCCC(C(F)(F)F)C1 (stereo not given)	none

Screening results as filed in PubChem BioAssay.
